In ChEMBL document CHEMBL4020726, “Discovery of 2-((4,6-dimethylpyrimidin-2-yl)thio)-N-phenylacetamide derivatives as new potent and selective human sirtuin 2 inhibitors” (Eur J Med Chem, 2017):
The source made the active and inactive calls. No cut-off for these calls is given here.

How the values were obtained:
[1] = biological target: T1, NAD-dependent protein deacetylase sirtuin-2 (Homo sapiens) (UniProt Q8IXJ6); assay: Inhibition of human SIRT2 at 50 uM
T1 sequence (whole entry): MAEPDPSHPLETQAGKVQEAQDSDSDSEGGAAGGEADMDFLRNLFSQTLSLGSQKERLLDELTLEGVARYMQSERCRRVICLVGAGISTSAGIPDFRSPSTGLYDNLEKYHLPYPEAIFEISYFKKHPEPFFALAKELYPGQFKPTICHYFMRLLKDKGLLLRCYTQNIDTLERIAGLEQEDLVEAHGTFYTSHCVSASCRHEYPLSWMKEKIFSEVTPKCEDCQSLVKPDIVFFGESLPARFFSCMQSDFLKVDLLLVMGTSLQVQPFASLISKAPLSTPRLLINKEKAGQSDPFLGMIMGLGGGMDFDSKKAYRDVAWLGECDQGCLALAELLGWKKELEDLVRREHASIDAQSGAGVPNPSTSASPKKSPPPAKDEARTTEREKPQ

[2] = biological target: T1, NAD-dependent protein deacetylase sirtuin-2 (Homo sapiens); assay: Inhibition of human SIRT2 at 5 uM
[3] = Growth inhibition of human HL7702 cells at 100 uM after 120 hrs by MTT assay; format: cell-based; details: HL7702 (L02) cells, read-out: GI
MCF7 [4] = assay: Growth inhibition of human MCF7 cells at 50 uM after 120 hrs by MTT assay; format: functional
In short: (§1)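 MCF-7 cells were kept in high-glucose DMEM with 10% FBS and penicillin/streptomycin, split at 80–90% confluency and used within 10 passages. They were seeded at 3000 cells/well, grown 24 h, then exposed for 120 h at 37°C, 5% CO2 (final DMSO 1% v/v). MTT formazan was dissolved in acidified 20% SDS and read at 570 nm. Triplicates; experiments repeated at least twice.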

MCF7 [5] = assay: Growth inhibition of human MCF7 cells after 120 hrs by MTT assay; format: functional, cell-based; in short: as §1
[6] = biological target: T2, NAD-dependent protein deacetylase sirtuin-1 (Homo sapiens, UniProt Q96EB6); assay: Inhibition of SIRT1 (unknown origin)
T2 sequence (Q96EB6 whole entry): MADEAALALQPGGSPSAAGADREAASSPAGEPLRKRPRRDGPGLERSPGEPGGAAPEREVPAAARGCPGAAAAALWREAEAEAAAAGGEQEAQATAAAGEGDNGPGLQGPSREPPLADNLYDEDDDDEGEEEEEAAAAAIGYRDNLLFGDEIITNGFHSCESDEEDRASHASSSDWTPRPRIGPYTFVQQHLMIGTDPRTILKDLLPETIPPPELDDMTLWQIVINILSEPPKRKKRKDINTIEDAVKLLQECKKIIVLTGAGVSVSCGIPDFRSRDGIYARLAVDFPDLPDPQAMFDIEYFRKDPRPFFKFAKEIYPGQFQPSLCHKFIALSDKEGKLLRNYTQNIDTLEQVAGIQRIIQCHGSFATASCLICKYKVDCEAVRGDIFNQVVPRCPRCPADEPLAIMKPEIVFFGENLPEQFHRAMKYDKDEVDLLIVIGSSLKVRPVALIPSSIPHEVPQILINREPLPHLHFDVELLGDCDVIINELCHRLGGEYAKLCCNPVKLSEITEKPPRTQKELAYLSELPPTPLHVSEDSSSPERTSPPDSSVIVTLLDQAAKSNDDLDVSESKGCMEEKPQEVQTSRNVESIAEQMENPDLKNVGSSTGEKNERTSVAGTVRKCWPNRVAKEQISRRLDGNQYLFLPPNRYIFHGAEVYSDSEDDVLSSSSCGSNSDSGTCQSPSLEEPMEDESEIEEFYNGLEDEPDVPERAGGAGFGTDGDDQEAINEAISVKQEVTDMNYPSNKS

[7] = biological target: T3, NAD-dependent protein deacetylase sirtuin-3, mitochondrial (Homo sapiens, UniProt Q9NTG7); assay: Inhibition of SIRT3 (unknown origin)
T3 sequence (Q9NTG7 whole entry): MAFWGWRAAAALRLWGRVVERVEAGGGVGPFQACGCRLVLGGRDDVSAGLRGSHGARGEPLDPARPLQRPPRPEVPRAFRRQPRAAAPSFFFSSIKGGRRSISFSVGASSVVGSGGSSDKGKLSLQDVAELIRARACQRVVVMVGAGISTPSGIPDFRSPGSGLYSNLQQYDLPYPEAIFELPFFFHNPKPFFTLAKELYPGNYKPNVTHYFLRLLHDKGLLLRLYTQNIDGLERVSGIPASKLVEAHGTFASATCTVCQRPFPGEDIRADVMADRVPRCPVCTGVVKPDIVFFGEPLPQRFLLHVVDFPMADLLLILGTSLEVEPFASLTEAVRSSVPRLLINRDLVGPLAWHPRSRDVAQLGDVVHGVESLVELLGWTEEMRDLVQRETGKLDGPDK

Row | Structure (SMILES) | inhibition [1] | inhibition [2] | further results
1 | Cc1cc(C)nc(SCC(=O)Nc2cccc(COc3ccc4ccccc4c3)c2)n1 | 84% | 59% | 
2 | Cc1cc(C)nc(SCC(=O)Nc2ccc(Cc3ccccc3)cc2)n1 | 74% | 70% | 
3 | Cc1cc(C)nc(SCC(=O)Nc2cccc(COc3ccc4[nH]ncc4c3)c2)n1 | 91% | 57% | 
4 | Cc1cc(C)nc(SCC(=O)Nc2ccc(NCc3cccs3)cc2)n1 | 70% | 15% | 
5 | Cc1cc(C)nc(SCC(=O)Nc2cccc(OCc3ccccc3)c2)n1 | 92% | 59% | 
6 | CC(=O)Nc1ccc(OCc2cccc(NC(=O)CSc3nc(C)cc(C)n3)c2)cc1 | 92% | 62% | 
7 | Cc1cc(C)nc(SCC(=O)Nc2ccc(OCc3ccccc3)cc2)n1 | 62% | 40% | 
8 | CC(=O)Nc1cccc(OCc2cccc(NC(=O)CSc3nc(C)cc(C)n3)c2)c1 | 99% | 68% | 
9 | Cc1cc(C)nc(SCC(=O)Nc2ccc(Oc3ccccc3)cc2)n1 | 78% | 42% | 
10 | Cc1cc(C)nc(SCC(=O)Nc2ccc(COc3ccccc3)cc2)n1 | 24% | 1% | inhibition at 120 h, 100 µM [3]: 6%; growth inhibition (GI) (MCF7 [4]): inactive
11 | Cc1cc(C)nc(S(=O)(=O)CC(=O)Nc2ccc(Oc3ccccc3)cc2)n1 | 21% | -2% | 
12 | Cc1cc(C)nc([S+]([O-])CC(=O)Nc2ccc(Oc3ccccc3)cc2)n1 (centres undefined) | 79% | 34% | 
13 | Cc1cc(C)nc(SCC(=O)Nc2cccc(COc3ccc(NS(=O)(=O)C4CC4)cc3)c2)n1 | 95% | 67% | 
14 | Cc1cc(C)nc(SCC(=O)Nc2cccc(COc3cccc4cccnc34)c2)n1 | 73% | 41% | 
15 | Cc1ccc(C(=O)Nc2ccc(S(=O)(=O)O)c3cc(S(=O)(=O)O)cc(S(=O)(=O)O)c23)cc1NC(=O)c1cccc(NC(=O)Nc2cccc(C(=O)Nc3cc(C(=O)Nc4ccc(S(=O)(=O)O)c5cc(S(=O)(=O)O)cc(S(=O)(=O)O)c45)ccc3C)c2)c1 | 73% | 31% | 
16 | Cc1cc(C)nc(SCC(=O)Nc2cccc(COc3ccc(NC(=O)c4cccs4)cc3)c2)n1 |  |  | inhibition at 120 h, 100 µM [3]: 3%; growth inhibition (GI) (MCF7 [5]): Dose-dependent effect; IC50 [6]: > 300 µM; inhibition of growth at 50 µM (MCF7 [4]; MCF7, 120 h, read-out: GI): > 50%; IC50 [7]: > 300 µM
17 | Cc1cc(C)nc(SCC(=O)Nc2ccc(NCc3ccncc3)cc2)n1 | 43% | 10% | 
18 | Cc1cc(C)nc(SCC(=O)Nc2ccc(NCc3ccco3)cc2)n1 | 58% | 17% | 

Row | Structure (SMILES) | inhibition [1] | inhibition [2] | further results
19 | Cc1cc(C)nc(SCC(=O)Nc2cccc(COc3ccc(NS(=O)(=O)c4ccccc4)cc3)c2)n1 | 87% | 73% | 
20 | Cc1cc(C)nc(SCC(=O)Nc2ccc(Nc3ccccc3)cc2)n1 | 72% | 19% | 
21 | Cc1cc(C)nc(SCC(=O)Nc2cccc(Oc3ccccc3)c2)n1 | 92% | 49% | 
22 | Cc1cc(C)nc(SCC(=O)Nc2cccc(COc3cccc4ccccc34)c2)n1 | 79% | 42% | 
23 | Cc1cc(C)nc(SCC(=O)Nc2ccc(C(=O)c3ccccc3)cc2)n1 | 74% | 22% | 
24 | Cc1cc(C)nc(SCC(=O)Nc2cccc(Cc3ccccc3)c2)n1 | 96% | 73% | 
25 | Cc1cc(C)nc(SCC(=O)Nc2cccc(COc3ccccc3)c2)n1 | 96% | 71% | 
26 | Cc1cc(C)nc(SCC(=O)Nc2ccc(NCc3ccccc3)cc2)n1 | 55% | 9% | 
27 | Cc1cc(C)nc(SCC(=O)Nc2cccc(CNc3ccccc3)c2)n1 | 90% | 49% | 
28 | O=C(Nc1ccccc1-c1cn2c(CN3CCNCC3)csc2n1)c1cnc2ccccc2n1 |  |  | IC50 [7]: 0.85 µM
29 | Cc1cc(C)nc(SCC(=O)Nc2cccc(NCc3ccccc3)c2)n1 | 95% | 64% | 
30 | Cc1cc(C)nc(SCC(=O)Nc2cccc(C(O)c3ccccc3)c2)n1 (centres undefined) | 78% | 18% | 
31 | Cc1cc(C)nc(SCC(=O)Nc2ccc(C(O)c3ccccc3)cc2)n1 (centres undefined) | 75% | 26% | 
32 | Cc1cc(C)nc(SCC(=O)Nc2ccc(CNc3ccccc3)cc2)n1 | 72% | 20% | 
33 | Cc1cc(C)nc(SCC(=O)Nc2cccc(NCc3cccs3)c2)n1 | 93% | 60% | 
34 | Cc1cc(C)nc(SCC(=O)Nc2cccc(Nc3ccccc3)c2)n1 | 95% | 61% | 
35 | Cc1cc(C)nc(SCC(=O)Nc2cccc(C(=O)c3ccccc3)c2)n1 | 89% | 40% | 
